In ChEMBL document CHEMBL4130579, “Sulfur-Containing Aristoloxazines and Other Constituents of the Roots of Aristolochia orbicularis” (2017):
Converted amounts (≈) assume the structure as drawn. The source made the active and inactive calls. No cut-off for these calls is given here.

Experiments:
Staphylococcus aureus [1] = assay: Antibacterial activity against beta-lactamase producing methicillin-resistant Staphylococcus aureus ATCC 11632 after 24 hrs by broth microdilution method; type: functional; conditions: ATCC 11632, 24 h
In short: (§1)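 Strains were kept on Mueller-Hinton agar at 4 °C and grown in MH broth at 37 °C for 18 h. Broth microdilution followed NCCLS, with serial dilutions over 0.125–128 μg/mL and an inoculum of 10^5 CFU/mL set by the 0.5 McFarland standard. Plates were incubated at 37 °C for 24 h, then p-iodonitrotetrazolium violet (0.5 mg/mL) was added. MIC was the lowest concentration without red colour.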

Candida albicans = assay: Antifungal activity against Candida albicans ATCC 10231 after 24 hrs by agar dilution method; type: functional
In short: (§2)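 Agar dilution on Sabouraud glucose agar with 2-fold dilutions from 128 to 0.5 μg/mL and final DMSO below 2% (v/v). Inocula were spotted with a 0.005 mL loop: C. albicans at 10^5 cells/mL and filamentous fungi at 10^6 spores/mL. Plates were incubated at 29 °C in duplicate, for 24 h (C. albicans, A. niger) or 72 h (dermatophytes).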

Escherichia coli = assay: Antibacterial activity against Escherichia coli ATCC 25922 at 128 ug/ml after 24 hrs by broth microdilution method; type: functional, organism-based
In short: (§3)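 Strains kept on Mueller-Hinton agar at 4 °C, grown in MH broth at 37 °C for 18 h before testing. NCCLS standard broth microdilution, serial dilution over 0.125−128 μg/mL. Inoculum set to 10^5 CFU/mL by 0.5 McFarland standard. Plates incubated at 37 °C for 24 h, then p-iodonitrotetrazolium violet (0.5 mg/mL) added. Red colour marks viable cells; growth at the top concentration scored.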

Proteus mirabilis = assay: Antibacterial activity against Proteus mirabilis ATCC 43071 at 128 ug/ml after 24 hrs by broth microdilution method; type: functional, organism-based; in short: as §3
Staphylococcus aureus [2] = assay: Antibacterial activity against methicillin-resistant Staphylococcus aureus ATCC 43300 after 24 hrs by broth microdilution method; type: functional; conditions: ATCC 43300, 24 h; in short: as §1
Staphylococcus aureus [3] = assay: Antibacterial activity against methicillin-sensitive Staphylococcus aureus ATCC 6358 after 24 hrs by broth microdilution method; type: functional; conditions: ATCC 6358, 24 h; in short: as §1
Aspergillus niger = assay: Antifungal activity against Aspergillus niger ATCC 10335 after 24 hrs by agar dilution method; type: functional; conditions: ATCC 10335, 24 h; in short: as §2
Staphylococcus aureus [4] = assay: Antibacterial activity against methicillin-resistant Staphylococcus aureus ATCC 33591 after 24 hrs by broth microdilution method; type: functional; conditions: ATCC 33591, 24 h; in short: as §1
[5] = tested on: Trichophyton mentagrophytes; assay: Antifungal activity against Trichophyton mentagrophytes ATCC 28185 after 72 hrs by agar dilution method; type: functional; conditions: ATCC 28185, 72 h; in short: as §2
Trichophyton rubrum = assay: Antifungal activity against Trichophyton rubrum ATCC 28188 after 72 hrs by agar dilution method; type: functional; conditions: ATCC 28188, 72 h; in short: as §2
Salmonella typhi = assay: Antibacterial activity against Salmonella typhi ATCC 06539 at 128 ug/ml after 24 hrs by broth microdilution method; type: functional, organism-based; conditions: Salmonella enterica subsp. enterica serovar Typhi; in short: as §3

Compound | MIC (Staphylococcus aureus [1]) | MIC (Candida albicans; ATCC 10231, 24 h) | Activity (Escherichia coli) | Activity (Proteus mirabilis) | MIC (Staphylococcus aureus [2]) | MIC (Staphylococcus aureus [3]) | MIC (Aspergillus niger) | MIC (Staphylococcus aureus [4]) | MIC [5] | MIC (Trichophyton rubrum) | Activity (Salmonella typhi) | MIC (Candida albicans)
COc1cc2c(=O)onc3c2c(c1OC)-c1cccc(OC)c1[C@@H]3SCC(N)=O | 0.25 µg/mL (≈ 0.603 µM) | 25 µg/mL (≈ 60.3 µM) | inactive | inactive | 0.25 µg/mL (≈ 0.603 µM) | 0.5 µg/mL (≈ 1.21 µM) | 25 µg/mL (≈ 60.3 µM) | 0.25 µg/mL (≈ 0.603 µM) | 1 µg/mL (≈ 2.41 µM) | 1 µg/mL (≈ 2.41 µM) | inactive | 
CC1(C)S[C@@H]2[C@H](NC(=O)[C@H](N)c3ccccc3)C(=O)N2[C@H]1C(=O)O [AMPICILLIN] | 64 µg/mL (≈ 183 µM) |  |  |  | 128 µg/mL (≈ 366 µM) | 2 µg/mL (≈ 5.72 µM) |  | 128 µg/mL (≈ 366 µM) |  |  |  | 
O=C(N[C@H](CO)[C@H](O)c1ccc([N+](=O)[O-])cc1)C(Cl)Cl [CHLORAMPHENICOL] | 2 µg/mL (≈ 6.19 µM) |  |  |  | 2 µg/mL (≈ 6.19 µM) | 1 µg/mL (≈ 3.09 µM) |  | 2 µg/mL (≈ 6.19 µM) |  |  |  | 
Clc1ccc(COC(Cn2ccnc2)c2ccc(Cl)cc2Cl)c(Cl)c1 (configuration not stated) [MICONAZOLE] |  |  |  |  |  |  | 16 µg/mL (≈ 38.4 µM) |  | 2 µg/mL (≈ 4.81 µM) | 2 µg/mL (≈ 4.81 µM) |  | 
Cc1onc(-c2ccccc2)c1C(=O)N[C@@H]1C(=O)N2[C@@H]1SC(C)(C)[C@@H]2C(=O)O [OXACILLIN] | 32 µg/mL (≈ 79.7 µM) |  |  |  | 128 µg/mL (≈ 319 µM) | 2 µg/mL (≈ 4.98 µM) |  | 128 µg/mL (≈ 319 µM) |  |  |  | 
NYSTATIN |  |  |  |  |  |  |  |  |  |  |  | 8 µg/mL
